# Only some compounds are listed: those with a hit (about 9.6% of all), similar ones and a draw of the others.
# Lmaj promast = Leishmania major promastigote growth inhibition. AID 1063. inhibition, % at 10 µM. 200,000 compounds, 9% hits. Leishmania major promastigotes, resazurin fluorescence viability; in the data active means inhibition above about 50%;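 further: promastigotes grown with compound for 44 hours at 28 °C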
# TNAP act hiacc = increases human TNAP activity under high phosphate acceptor concentration. P05186. purified TNAP, CDP-star luminescence, 1 M DEA, 30 min; active compounds read high; 0 = EDTA background, 1 = DMSO-only activity. activation factor at 20 µM. 200,000 tested, under 10 active. AID 1136;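 active means activation factor at least 2 at 20 µM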
# Target sequence (P05186 whole entry, looked up): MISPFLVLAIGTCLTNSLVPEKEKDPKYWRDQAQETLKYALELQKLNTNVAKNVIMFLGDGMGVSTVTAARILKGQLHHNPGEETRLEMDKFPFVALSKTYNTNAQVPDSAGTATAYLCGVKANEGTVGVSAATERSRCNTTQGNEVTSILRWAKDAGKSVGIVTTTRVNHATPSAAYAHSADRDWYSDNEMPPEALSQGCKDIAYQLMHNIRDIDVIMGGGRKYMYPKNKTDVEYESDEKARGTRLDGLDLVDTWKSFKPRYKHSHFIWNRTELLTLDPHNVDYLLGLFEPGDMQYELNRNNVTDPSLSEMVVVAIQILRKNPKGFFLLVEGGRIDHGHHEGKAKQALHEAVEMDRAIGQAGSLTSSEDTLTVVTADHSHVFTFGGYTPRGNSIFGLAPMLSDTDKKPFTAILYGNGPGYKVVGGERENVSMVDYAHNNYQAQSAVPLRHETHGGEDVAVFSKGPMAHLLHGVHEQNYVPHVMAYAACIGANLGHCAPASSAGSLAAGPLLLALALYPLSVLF
#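 system = human TNAP | amount = enzyme diluted 1/800 final | reagent = 100 µM CDP-star substrate | signal = luminescent substrate turnover signal | dosing = one dose, 20 µM | benchmarks = EDTA negative control, DMSO positive control | measure = activation factor | timing = 30 min reaction, room temperature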
# HCT116 bCat-KO = beta-catenin-lacking colon tumor cell growth suppression; AID 818; viability, % at 10 µM; 140,000 compounds, 1.5% hits; HCT116 beta-catenin knockout viability, CellTiter-Glo, 60 h; active compounds read low;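 active means viability at or under a set limit, the compound median less 4 SD, cut at about 6% in these data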;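 further: 0% = Hyamine 1622 control at 20 µM and 100% = untreated cell control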
# TNAP inh no acc = TNAP (human) inhibition, acceptor-free conditions. AID 1012. purified TNAP, CDP-star luminescence, 30 min. inhibition, % at 20 µM. P05186. 200,000 compounds, 0.26% hits;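 active means tissue-nonspecific alkaline phosphatase inhibition above about 50% at 20 µM in the single-dose screen, limit read from the data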;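 further: 0% = DMSO negative control and 100% = EDTA positive control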
# TNAP inh hiacc = blocks human TNAP under high phosphate acceptor concentration; P05186; purified TNAP, CDP-star luminescence, 1 M DEA; inhibition, % at 20 µM; 200,000 compounds, 0.03% hits;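 active means over 50% inhibition of tissue-nonspecific alkaline phosphatase at 20 µM in the single-dose screen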;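 further: plate controls were DMSO wells for no effect and EDTA-quenched wells as full inhibition for full effect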
# PTEN del growth = PTEN-deleted cell growth suppression; HCT116 PTEN-null viability, CellTiter-Glo, 60 h; active compounds read low; viability, % at 10 µM; 140,000 compounds, 1.2% hits; AID 827;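 active means viability at or below a set limit, 4 SD under the median of all tested compounds, cut at about 3.7% in these data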;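 further: PTEN knockout HCT116 line with beta catenin targeted HCT116 as companion control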
# An asterisk follows results filed as active; . = no result shown.
SMILES,Lmaj promast,TNAP act hiacc,HCT116 bCat-KO,TNAP inh no acc,TNAP inh hiacc,PTEN del growth
CCOC(=O)c1sc(NC(C)=O)cc1C,-3,1,103,-10,0,106
CC1CCC(C(C)C)C(OCC(O)CN2CCOCC2)C1 (stereo unspecified),8,1,88,-10,-4,87
COc1cc(OC)cc(-c2cc3nc4c(c(N5CCN(c6ncccn6)CC5)n3n2)CCCC4)c1,52*,1.1,79,6,-8,81
O=C(NCc1ccccn1)C1CCN(Cc2cccc(OCc3ccccc3)c2)CC1,100*,1.1,85,-16,-7,89
CN(C)c1ccc(/C=C/c2nnnn2-c2ccccc2)cc1,56*,1,105,-18,-2,104
Cc1cc(Cl)c(OCCCNCc2ccccc2)c(Br)c1,84*,1.1,1.5*,-25,-7,1.2*
CC(C(=O)NN)c1ccc([N+](=O)[O-])cc1 (stereo unspecified),-1,1,.,-10,0,.
O=C(Nc1cccc(-c2cn3cccnc3n2)c1)c1ccc(Br)o1,100*,1.1,77,-6,-5,62
CCc1c(C)nc(Nc2nc(C)c3cc(OC)ccc3n2)[nH]c1=O,98*,1,48,-28,-4,53
CCCCCCOC(=O)C(C#N)c1nc2ccccc2nc1N1CCN(C)CC1 (stereo unspecified),54*,0.9,22,12,5,25
CCN(CC)c1ccc(C(=O)OCC(=O)Nc2cccc(S(=O)(=O)NC3=NCCCCC3)c2)cc1,1,1,101,-23,1,97
CCOC(=O)N1CCC(=NNc2ncc(C(F)(F)F)cc2Cl)CC1,-13,1,.,0,-5,.
OC1(c2ccccc2)CCN(Cc2ccccc2)CC1,83*,1,.,-12,-5,.
O=C(CCCc1cccs1)Nc1nccs1,-3,1,.,-2,-2,.
COc1ccc2nc(C)cc(SCC(=O)N/N=C/c3ccc(O)cc3O)c2c1,98*,1,9,-82,4,12
COc1ccc(CCNC(=O)CO/N=C/c2cc3c(cc2Br)OCO3)cc1OC,-3,1,.,-4,0,.
Cn1c(N=Nc2ccc(N3CCOCC3)cc2)[n+](C)c2ccccc21,100*,0.5,.,50,47,.
CCC1CCCCN1C/C=C/c1ccccc1[N+](=O)[O-] (stereo unspecified),90*,1,103,-3,0,92
CCc1sc(NC(=O)C(C)C)nc1-c1ccccc1,22,1,.,6,-2,.
CCCCn1c(=O)c(C(=O)N/N=C/c2ccc(F)cc2)c(O)c2ccccc21,24,1,.,13,-3,.
CC12CCC(C(=O)N(CSC(=S)N/N=C\c3ccccc3O)C1=O)C2(C)C (stereo unspecified),85*,1,59,-2,0,60
COc1cc(CNC2CCCC2)cc(Br)c1OCC(=O)Nc1ccccc1C,99*,1.1,.,-1,-6,.
COc1ccc(CC2(CO)CCN(Cc3cnn(-c4ccc(F)cc4)c3)CC2)cc1,84*,1.1,.,-8,-8,.
COc1ccc(S(=O)(=O)Nc2cc(Sc3ncn[nH]3)c(O)c3ccccc23)cc1,100*,1,1.7*,29,4,2.5*
COCC(C)NCc1cccc([N+](=O)[O-])c1 (stereo unspecified),1,1,101,-10,-5,102
SMILES,Lmaj promast,TNAP act hiacc,HCT116 bCat-KO,TNAP inh no acc,TNAP inh hiacc,PTEN del growth
O=C(c1ccc(S(=O)(=O)Nc2ccc(F)cc2)cc1)N1CCN(C(=O)c2ccco2)CC1,-5,1,65,-2,-2,69
CCOC(=O)C1=NOC(CNc2ncc(C(F)(F)F)cc2Cl)C1 (stereo unspecified),-4,1.1,.,-5,-6,.
O=S(=O)(c1cccc(NC(=S)NCc2ccco2)c1)N1CCOCC1,32,1,98,-7,0,99
Cc1cc(NC(=O)CCC(=O)N(Cc2cccs2)C(C(=O)NC2CCCC2)c2ccccc2)no1 (stereo unspecified),94*,1,79,-10,-1,72
C/C(N)=C(/C#N)C(=O)COC(=O)c1oc2ccccc2c1COC(C)C,15,1,.,-14,2,.
Cn1cnc([N+](=O)[O-])c1S(=O)(=O)c1ccc(Cl)cc1,27,1.1,1.6*,-10,-5,1.7*
O=C(Cn1nnc(-c2ccccc2NC(=O)c2cccs2)n1)Nc1ccccc1,-1,1.1,61,-15,-7,52
O=C(Nc1cccc(S(=O)(=O)N2CCOCC2)c1)c1ccco1,93*,1.1,98,-11,-7,104
Cc1nc(-c2ccccc2)c(-c2ccccc2)[nH]1,22,1,82,-3,2,76
CC(CC(=O)Nc1cccnc1)c1ccccc1 (stereo unspecified),-3,1.1,.,-5,-5,.
CC(C)Oc1ccccc1C1CC(=O)Nc2cc3c(cc21)OCCO3 (stereo unspecified),18,1.1,14,-5,-8,20
CC1Cc2ccccc2N1C1=CC(=O)CCC1 (stereo unspecified),98*,1,.,1,4,.
O=C(CCn1cnc2ccccc2c1=O)Nc1nc(-c2ccc(Br)cc2)cs1,-6,1,85,-10,1,83
COc1ccc(N(C(=O)Cn2nnc(-c3ccccc3F)n2)C(C(=O)NCC2CCCO2)c2ccc(Cl)cc2)cc1 (stereo unspecified),-6,1.1,.,-9,-6,.
COC(=O)C(Cc1ccccc1)NC(=O)c1cc(S(=O)(=O)N(C)C)ccc1Cl (stereo unspecified),0,1,.,-16,-4,.
CC(C)CNC(=S)NC1CC2CCCC(C1)N2Cc1ccco1 (stereo unspecified),62*,1,96,-8,-3,95
CCNC(=S)N/N=C/c1sc(N2CCCCC2)nc1-c1cccs1,9,0.9,81,10,10,79
CC(C)Oc1ccccc1OCCN(C)C,39,1.1,92,-10,-5,108
COc1ccccc1N1CCN(C(=O)C(Sc2ccccc2)c2ccccc2)CC1 (stereo unspecified),81*,1,67,11,-4,58
CCOc1ccc(N2C(=O)CC(N(Cc3ccco3)C(C)=O)C2=O)cc1 (stereo unspecified),-3,0.9,.,3,5,.
Cn1cc(/C=N/n2cnc3scc(-c4ccc(Cl)cc4)c3c2=O)c2ccccc21,59*,1,10,-4,-3,9
COc1ccc(CCN(C(=O)C(F)(F)F)C(C(=O)NC2CCCCC2)c2cccs2)cc1 (stereo unspecified),27,1.1,77,-8,-7,67
CCn1c(C)nc2cc(C(=O)N/N=C/c3ccc(OC)c(O)c3)ccc21,63*,1,90,-2,0,101
N#Cc1ccc(-c2csc(NNC(=O)c3ccc(Br)cc3)n2)cc1,41,1,2.8*,-14,1,4

# Screens as filed in PubChem BioAssay.
